Among the data in ChEMBL document CHEMBL1156469 (2007) are Activity and Ratio values, retold here.

Active and inactive are the calls of the source. The calls are words filed in the database; no cut-off is given here.

Experiment [1] deals with T1, Estrogen receptor (Mus musculus) (UniProt P19785).
T1 sequence (whole entry): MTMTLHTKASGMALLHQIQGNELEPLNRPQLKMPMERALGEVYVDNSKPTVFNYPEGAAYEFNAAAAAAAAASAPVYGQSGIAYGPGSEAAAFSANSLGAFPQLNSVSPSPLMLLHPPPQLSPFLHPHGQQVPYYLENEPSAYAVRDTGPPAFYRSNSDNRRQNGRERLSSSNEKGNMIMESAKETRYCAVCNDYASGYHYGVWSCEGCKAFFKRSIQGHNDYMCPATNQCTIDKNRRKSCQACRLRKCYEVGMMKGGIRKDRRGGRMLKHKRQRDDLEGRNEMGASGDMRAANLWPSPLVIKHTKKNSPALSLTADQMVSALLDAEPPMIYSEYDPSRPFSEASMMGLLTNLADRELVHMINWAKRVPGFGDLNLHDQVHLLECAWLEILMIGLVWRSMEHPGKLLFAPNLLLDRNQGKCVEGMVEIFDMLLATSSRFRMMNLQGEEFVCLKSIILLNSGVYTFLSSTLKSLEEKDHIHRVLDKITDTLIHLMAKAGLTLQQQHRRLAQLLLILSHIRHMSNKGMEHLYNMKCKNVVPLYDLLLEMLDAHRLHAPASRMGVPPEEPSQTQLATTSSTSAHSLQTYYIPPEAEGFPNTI
Nature of the experiment: Reversal of increase in DNA-binding activity of ERalpha in nuclear extracts of mouse MC3T3-E1 cells by electrophoretic mobility shift assays in presence of short interfering ER alpha-RNA. Type of experiment: cell-based. The procedure, abridged: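 Nuclear extracts of MC3T3-E1 cells. ER-binding probe [α-32P]dCTP end-labeled, 20-min binding at room temperature, 5-fold unlabeled competitor where used. Complexes resolved on 5% nondenaturing PAGE in Tris-borate-EDTA pH 8.3, then autoradiography.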
Background: A gel shift assay detects complexes by their altered migration in electrophoresis.

Experiment [2] deals with Osteoblast. Briefly: Effect on tumor necrosis factor gene expression in rat primary osteoblast cells assessed as expression ratio of treated to untreated control by microarray analysis. Type of experiment: functional. In a few lines: (§1)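 GEArray Q series Mouse Osteogenesis cDNA array profiling osteogenic-differentiation genes in treated versus vehicle-treated primary osteoblasts.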

Experiment [3] has as its system Osteoblast. Nature of the experiment: Effect on serine proteinase inhibitor clade H1 gene expression in rat primary osteoblast cells assessed as expression ratio of treated to untreated control by microarray analysis. In kind it is functional. The procedure, abridged: (§2)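 Resveratrol-treated and vehicle-treated primary osteoblasts were profiled on a mouse osteogenesis-focused cDNA array (GEArray Q series) built to track gene expression during osteogenic differentiation. Each gene's signal in treated cells was expressed as a ratio to untreated control.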

The test system of experiment [4] is Rattus norvegicus. Nature of the experiment: Increase in serum ALP activity in ovariectomized Wistar rat dosed orally after 10 weeks. Type of experiment: functional, organism-based. In a few lines: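 Female Wistar rats sham-operated or ovariectomized, fed compound orally every 2 days at indicated doses; femur/tibia BMD by DEXA under ketamine (87 mg/kg)/xylazine (13 mg/kg) anesthesia and serum ALP measured 10 weeks after surgery; n = 8/group, means ± S.D.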

The subject of experiment [5] is MCF7. Briefly: Antiproliferative activity against human MCF7 cells at 1 uM by flow cytometry. Type of experiment: functional, cell-based. In a few lines: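 Proliferation was measured by DNA flow cytometry. Incubations were run in triplicate across three separate experiments, and values are means ± S.D.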
Background: Flow cytometry measures light scatter and fluorescence of single cells or particles in a stream.

Experiment [6] has as its target T2, Alkaline phosphatase (Mus musculus) (UniProt Q9EQ79).
T2 sequence (whole entry): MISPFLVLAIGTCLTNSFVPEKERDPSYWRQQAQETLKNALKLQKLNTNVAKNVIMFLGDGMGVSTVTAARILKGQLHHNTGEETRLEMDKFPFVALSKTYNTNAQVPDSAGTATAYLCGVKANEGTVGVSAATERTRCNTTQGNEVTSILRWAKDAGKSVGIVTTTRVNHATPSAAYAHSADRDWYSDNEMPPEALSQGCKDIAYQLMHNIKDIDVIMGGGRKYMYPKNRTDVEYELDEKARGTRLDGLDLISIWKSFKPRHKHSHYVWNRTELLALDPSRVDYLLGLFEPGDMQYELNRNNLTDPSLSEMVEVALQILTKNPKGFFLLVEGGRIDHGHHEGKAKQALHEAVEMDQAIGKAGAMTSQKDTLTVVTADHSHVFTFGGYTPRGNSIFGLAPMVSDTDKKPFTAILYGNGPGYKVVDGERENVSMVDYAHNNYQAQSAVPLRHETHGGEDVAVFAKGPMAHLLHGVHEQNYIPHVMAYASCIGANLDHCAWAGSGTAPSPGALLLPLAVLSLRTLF
Briefly: Inhibition of induction of ALP activity in mouse MC3T3-E1 cells at 1 uM after 48 hrs in presence of BMP2-specific neutralizing antibody. Type of experiment: cell-based.

Experiment [7] concerns Osteoblast. Briefly: Effect on procollagen 6 alpha 1 gene expression in rat primary osteoblast cells assessed as expression ratio of treated to untreated control by microarray analysis. Type of experiment: functional. The procedure, abridged:
as §2

A short description of experiment [8]: Reversal of increase in pBMP2 expression in mouse MC3T3-E1 cells transfected with dominant-negative mutant Src expression vector at 1 uM by luciferase method. Type of experiment: functional, cell-based. The procedure, abridged:
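BMP-2 promoter activity measured by dual-luciferase assay and expressed relative to the untreated vector control.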

Experiment [9] deals with MDA-MB-231. Briefly: Enhancement of FOXO3a nuclear accumulation in human MDA-MB-231 cells transfected with dominant negative Akt mutant. Type of experiment: functional, cell-based. In a few lines:
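MDA-MB-231 cells transfected with vector, constitutively active Akt or dominant negative Akt, treated ± compound; analyzed by Western blotting and BMP-2 promoter luciferase activity.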

Experiment [10] is described as follows: Reversal of increase in pBMP2 expression in rat primary osteoblast cells at 1 uM by luciferase method in presence of PP2. In kind it is functional, cell-based.
Experiment [11] has as its system T47D. Nature of the experiment: Reduction in anchorage-independent colony formation of human T47D cells at 1 uM by soft agar colony forming assay. In kind it is functional, cell-based. The procedure, abridged: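 Seeded in 0.35% noble agar in DMEM/10% FBS over a 0.7% agar bed. Colonies of at least 50 μm counted after 3 weeks under a dissecting microscope, six replicates per treatment. Three separate experiments.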

The test system of experiment [12] is Osteoblast. Nature of the experiment: Effect on matrix metalloprotease 2 gene expression in rat primary osteoblast cells assessed as expression ratio of treated to untreated control by microarray analysis. Type of experiment: functional. The procedure, abridged: as §2
The target of experiment [13] is RAC-alpha serine/threonine-protein kinase (Homo sapiens) (UniProt P31749). Briefly: Inhibition of IGF-induced Akt phosphorylation in human MDA-MB-231 cells by Western blot. In kind it is cell-based. In a few lines:
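MDA-MB-231 cells, control or treated, stimulated with or without IGF; lysates analyzed by Western blot for Akt phosphorylation.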
A general note: In western blotting, separated proteins are transferred to a membrane and probed.

The test system of experiment [14] is Osteoblast. Briefly: Effect on procollagen 1 alpha 1 gene expression in rat primary osteoblast cells assessed as expression ratio of treated to untreated control by microarray analysis. In kind it is functional. The procedure, abridged:
as §2

In experiment [15] the test system is MC3T3-E1. Briefly: Increase in BMP2 expression in mouse MC3T3-E1 cells expressing pBMP2delta2 mutant at 1 uM after 4 hrs by luciferase method relative to control. Type of experiment: functional, cell-based. In a few lines:
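MC3T3-E1 cells transfected with BMP-2 promoter–luciferase constructs (full promoter or deletions), treated with 1 μm or vehicle for 4 h; Dual-Luciferase assay; means ± S.D.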

A short description of experiment [16]: Reversal of induction of BMP2 expression in mouse MC3T3-E1 cells at 1 uM by Western blot in presence of short interfering ERalpha-RNA. Type of experiment: functional, cell-based.
Experiment [17] has as its system Osteoblast. Nature of the experiment: Effect on vascular endothelial growth factor A gene expression in rat primary osteoblast cells assessed as expression ratio of treated to untreated control by microarray analysis. Type of experiment: functional. In a few lines: as §1
Experiment [18] concerns Osteoblast. Briefly: Effect on twist gene homolog 1 gene expression in rat primary osteoblast cells assessed as expression ratio of treated to untreated control by microarray analysis. In kind it is functional. The procedure, abridged: as §1

RAC-alpha serine/threonine-protein kinase (Homo sapiens), sequence (P31749 whole entry): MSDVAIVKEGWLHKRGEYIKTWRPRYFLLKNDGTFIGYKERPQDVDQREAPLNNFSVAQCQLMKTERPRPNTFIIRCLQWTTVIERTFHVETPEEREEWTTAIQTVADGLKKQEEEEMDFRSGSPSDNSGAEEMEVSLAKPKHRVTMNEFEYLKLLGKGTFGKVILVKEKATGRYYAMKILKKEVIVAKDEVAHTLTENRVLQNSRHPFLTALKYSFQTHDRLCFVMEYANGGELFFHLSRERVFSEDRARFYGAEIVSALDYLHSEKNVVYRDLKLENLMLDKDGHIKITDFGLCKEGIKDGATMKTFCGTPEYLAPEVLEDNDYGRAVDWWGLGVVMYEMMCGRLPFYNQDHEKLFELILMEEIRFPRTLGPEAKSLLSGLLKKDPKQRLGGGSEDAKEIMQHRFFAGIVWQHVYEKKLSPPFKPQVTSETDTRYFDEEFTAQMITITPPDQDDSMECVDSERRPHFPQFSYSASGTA

As to `Oc1ccc(/C=C/c2cc(O)cc(O)c2)cc1` [RESVERATROL], the result in [1], in experiment [5], in experiment [6], in experiment [8], in [9] and in experiment [10] was Active. In addition, the outcome in experiment [11], in experiment [13] and in experiment [16] was Active. Further, the Ratio is 0.46 in experiment [2]; 2.82 in experiment [3]; 2.35 in experiment [7]; 0.46 in experiment [12]; 9.67 in experiment [14]; 0.44 in experiment [17]. Further, the Ratio in [18] is listed as 3.77. Besides, the Activity result in experiment [4] is “Dose-dependent effect”. Also, the outcome in experiment [15] was inactive.
